Bioassay records deposited in PubChem by Johns Hopkins Ion Channel Center.
Most compounds without a hit are left out; they make up all but 3.7% or so of the library.
KCNQ1 pot: potentiators or activators of KCNQ1 channel, primary screen, cell-based, thallium flux, high-throughput. Potassium voltage-gated channel subfamily KQT member 1 (Homo sapiens), P51787. CHO-K1 KCNQ1, thallium flux FluxOR fluorescence; hits give high values. B-score at 10 µM. 0.35% of 310,000 active;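 active means fluorescence ratio B-score, a plate-corrected score, at least three library SD, with initial intensity B-score within 5 SD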
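Schedule – 37 °C overnight plating, 90-min dark dye load, 20-min compound pretreatment · System – stable KCNQ1 CHO-K1 line · Probe or stimulus – thallium- and potassium-containing depolarizing buffer · Measured by – kinetic FluxOR fluorescence, 10 s baseline plus 110 s post-stimulus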
hERG rescue: hERG rescue from dofetilide block, primary screen, cell-based, CHO-hERG, FluxOR thallium flux, dofetilide IC70. dofetilide IC70 present. activation (rescue from dofetilide block), less the hit threshold, % at 10 µM. 0.51% of 310,000 active. AID 1511, 2009;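 active means activation above the mean of controls blocked by dofetilide plus 5 SD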;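 further: thallium influx through hERG after potassium depolarization seen as dye fluorescence rise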
KCNK3 block: human KCNK3 channel inhibitors, primary screen, CHO cells, FluxOR thallium flux, B-score. Potassium channel subfamily K member 3 (Homo sapiens), O14649. FluxOR fluorescence; hits give low values. B-score at 10 µM. 0.84% of 340,000 active;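 active means B-score under library mean minus 4 SD, starting fluorescence ratio at most library mean plus 5 SD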;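 further: more negative B-score means stronger inhibition of thallium flux through KCNK3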
Kir21 block: inhibitors of mouse Kir2.1 inward-rectifier potassium channel | Inward rectifier potassium channel 2 (Mus musculus), P35561 | HEK293-Kir2.1, FluxOR thallium flux fluorescence; hits give low values | B-score at 10 µM | 0.85% of 310,000 active;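 active means fluorescence ratio B-score at or below minus 3 SD of library scores, with starting-brightness B-score within 2 SD, cut at about -4.2 in these data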;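 further: channel flux triggered by added potassium and thallium sulfate stimulus; B-score of peak minus minimum fluorescence over baseline after thallium stimulus; more negative B-score means stronger Kir2.1 block with less thallium influx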
KCNK9 inh: KCNK9 potassium channel inhibitors, primary screen, HEK293 cells, thallium flux; B-score at 10 µM; Potassium channel subfamily K member 9 (Homo sapiens), Q9NPC2; AID 488922, 2010; 1.2% of 310,000 active; FluxOR thallium flux fluorescence; hits give low values;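 active means ratio B-score over 3 SD below the library mean, with starting fluorescence within 5 SD of its mean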;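 further: negative B-score means less thallium flux so channel inhibition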
KCNQ1 block: inhibitors of human KCNQ1 channel, primary screen, cell-based, thallium flux, high-throughput; Potassium voltage-gated channel subfamily KQT member 1 (Homo sapiens), P51787; CHO-K1 KCNQ1, FluxOR thallium flux fluorescence; hits give high values; B-score at 10 µM; 1.3% of 310,000 active;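 active means compounds whose thallium flux B-score, printed positive for inhibition, exceeds three library SD while starting fluorescence stays within three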;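 further: channel opened by potassium depolarization with thallium stimulus after 20 min compound exposure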
The depositor's hits bear a star; i = inactive; . = not tested or not shown.

SMILES | KCNQ1 pot | hERG rescue | KCNK3 block | Kir21 block | KCNK9 inh | KCNQ1 block
O=C(O)c1ccc(N2N=C(c3ccccc3)CC2c2ccccc2)cc1 (configuration not stated) | i | -11.7 | i | 0.23 | i | i
Cc1cc(C)nc(N/N=C/c2ccccc2Cl)n1 | i | -8.3 | i | 0.82 | i | i
CCc1ccc(C2C(C#N)=C(N)C(C#N)(C#N)C3=CCC(C(C)(C)C)CC32)cc1 (configuration not stated) | i | -19.8 | i | -6.64* | i | i
O=S(=O)(Nc1nc(-c2ccccc2)cs1)c1cc(Cl)ccc1Cl | i | -5.7 | i | -0.31 | i | 6*
CC(NCc1ccc(OCc2ccc(Cl)cc2)cc1)C(O)c1ccccc1 (configuration not stated) | i | -36.6 | i | 0.09 | i | i
CCCCOC(=O)c1ccc(NC(=S)NC(=O)c2c(Cl)cnn2CC)cc1 | 75* | -0.4 | i | 0.46 | i | i
CC(C)c1ccc2c(c1)C(N1CCNCC1)Cc1ccc(F)cc1S2 (configuration not stated) | i | -30.4 | i | -5.22* | i | i
Cc1ccc(S(=O)(=O)N2CCOCC2)cc1NC(=O)CSCc1c(C)noc1C | . | . | i | . | . | .
CC(=O)c1ccccc1NC(=O)C1CCCN(C(=O)c2ccc(Cl)cc2)C1 (configuration not stated) | . | . | i | . | . | .
CCC1(CC)Cc2ccccc2C(=O)N1 | i | -2.8 | i | 0.47 | i | i
S=C(NC1CCCCC1)N1CCN(C2CCCCC2)CC1 | i | 3.0 | i | -1.51 | i | i
CCN(CC(=O)Nc1c(F)cccc1F)C(=O)CSc1nc(C)cc(C)n1 | i | -2.9 | i | 1.12 | i | i
O=[N+]([O-])c1cccc(-c2ccc(SCc3cccnc3)nn2)c1 | i | -8.0 | i | 1.1 | i | 6*
O=C1c2cccc3cccc(c23)C(=O)C1(O)O | i | 8.0* | i | -0.64 | i | i
Cc1ccccc1NC(=O)CN1C(=O)S/C(=C\c2cccn2-c2cccc(C(=O)O)c2)C1=O | i | 0.4 | i | -0.11 | i | i
CC(=O)N(CN1C(=O)c2ccccc2C1=O)c1ccc2c(c1)oc1ccccc12 | i | -12.4 | i | 0.15 | i | i
Cc1nc2ccc(OC(=O)c3ccccc3)cc2s1 | i | -16.3 | i | -4.79* | i | i
Cc1ccc(C)c(N2CCN(c3nc4ccccc4c(=O)n3Cc3ccccc3)CC2)c1 | i | -11.7 | i | 1.59 | -7.61* | i
Cc1ccc(NC(=O)c2ccc3c(c2)OCO3)cc1Cl | i | 12.8* | i | 0.77 | i | i
Cc1sc2nc(CN3CCOCC3)[nH]c(=S)c2c1C | 43* | 52.5* | i | -0.03 | i | i
CCCCNC(=O)C1c2ccccc2Oc2ccccc21 | i | -12.3 | i | -0.87 | i | i
CCOC(=O)c1ccc(NC(=O)CSc2nc(=O)n(CCN3CCOCC3)c3c2CCC3)cc1 | i | -3.6 | i | -2.94 | i | i
CCCC(=O)Nc1ccc(Cl)c(-c2nc3ncccc3o2)c1 | i | -8.5 | i | 1.12 | -7.98* | i
CC(=O)c1ccc(OC(=O)CN2C(=O)c3ccccc3C2=O)cc1 | i | -1.1 | i | 0.24 | i | i
CCOC(=O)c1cc2c(=O)n3ccccc3nc2n(CCCOC)c1=NC(=O)c1ccncc1 | 15* | -24.9 | i | -1.65 | i | i
SMILES | KCNQ1 pot | hERG rescue | KCNK3 block | Kir21 block | KCNK9 inh | KCNQ1 block
O=C(NC(=S)Nc1ccc(Cl)cn1)C12CC3CC(CC(C3)C1)C2 | i | -0.4 | i | 0.29 | i | i
COC(=O)C1=C(C)N(Cc2ccccc2)C(=NCCc2cccnc2)N[C@H]1c1ccccc1 | i | -7.2 | i | -11.1* | i | i
Cc1csc2c(N3CCN(C(=O)NC(C)(C)C)CC3)ncnc12 | i | -4.8 | i | 0.74 | i | i
O=C(C1CC(=O)N(c2ccccc2)C1)N1CCN(c2ccc(F)cc2)CC1 (configuration not stated) | i | -9.5 | i | 0.32 | i | i
COc1ccc(CNc2ccc(Cl)cc2)cc1Cn1ccnc1 | i | -13.9 | i | -4.32* | i | i
COc1ccc(Cn2c(=O)[nH]c3cc(C(=O)N4CCN(Cc5ccccc5)CC4)ccc3c2=O)cc1 | i | -8.6 | i | 0.98 | i | i
Cc1nc(N2CCCCC2C)c2c(C)c(C(=O)Nc3cccc(C(F)(F)F)c3)sc2n1 (configuration not stated) | i | -9.7 | i | 0.24 | i | 7*
CCC1(c2ccccc2)NC(=S)N(c2ccc(C)c(C)c2)N1 (configuration not stated) | 91* | 47.1* | i | -0.13 | i | i
O=C(NCC(c1ccco1)N1CCc2ccccc2C1)C(=O)Nc1cc(F)ccc1F (configuration not stated) | i | -12.1 | i | -0.44 | i | i
CCOc1cc(C)c(Cl)cc1S(=O)(=O)NC1CC(C)(C)NC(C)(C)C1 | i | 0.6 | i | 0.06 | i | i
Cc1ccc(C(OCC(O)CNCc2ccc(F)cc2)c2ccccc2)cc1 (configuration not stated) | i | -15.6 | i | -11.6* | i | i
Cn1c(N)c(N=O)c(=O)n(C)c1=S | . | . | i | . | . | .
Cc1cc(C(F)(F)F)nn1Cc1n[nH]c(=S)n1-c1cccc(Cl)c1 | i | -5.2 | i | 0.59 | i | i
COC(=O)c1ccc(C23CC4(C2)[C@H](CN(C)[C@@H]4c2ccccc2)C3c2ccc(Cl)nc2)cc1 (some centres not stated) | i | -12.4 | i | -0.91 | i | i
FC(F)(F)c1cccc(CN2CCC(c3cc(-c4cccs4)n[nH]3)CC2)c1 | i | -17.7 | i | -0.57 | i | i
O=C(Nc1cccc([N+](=O)[O-])c1)Nc1cccc([N+](=O)[O-])c1 | i | -21.9 | i | -2.53 | i | 8*
Cc1ccccc1S(=O)(=O)NC(=NCc1ccc(F)cc1)c1ccccc1 | . | . | -9.26* | . | . | .
